Compound activity (PubChem)
Arr AP2 block: human beta-arrestin and AP2 interaction inhibition | FITC-arrestin peptide / GST-AP2 beads, flow cytometry; AP2 beta2 appendage carries R879A mutation | 0.31% of 340,000 active | AID 504490 | inhibition, % at 10 µM;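 active = inhibition above a set limit, near 3 SD of compounds lacking own fluorescence, cut at about 54% in these data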;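 also: plate controls were DMSO wells for no effect and 5 µM unlabelled arrestin peptide for full effect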
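System: GST-AP2 R879A bound to glutathione beads, E. coli-expressed. Also added: 50 nM FITC-arrestin peptide. Schedule: compound with beads 12 min RT, then probe 1 h RT. Signal: bead flow cytometry, FITC channel. Read-out basis: percent response.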
HDAC3 inh: inhibitors of human histone deacetylase 3 | O15379 | recombinant HDAC3, fluorogenic peptide/trypsin coupled, fluorescence | inhibition, % at 8.3 µM | 0.15% of 320,000 active; in the data active = inhibition above about 26%, passing the limit was not always enough
LANA-H2A inh: blocks KSHV LANA binding to histone H2A/H2B; AID 2629; Q9QR71; cell-free LANA-H2A/H2B peptide, fluorescence polarization; 0.6% of 320,000 active; inhibition, % (test concentration not listed); in the data active = inhibition mostly above about 10%, no sharp cut-off; inactive = mostly below about 6.7%
T cell modulator: T cell immune modulation candidate | 2C CD8+ T cell-vesicle binding, flow cytometry; stronger effect = lower value | 0.068% of 330,000 active | response (vesicle binding), % at 7 µM;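 active = response, share of CD8 T cells binding vesicles, and their 90th percentile fluorescence all below set limits, cut at about 80% in these data, passing the limit was not always enough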;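 also: values below 100% mean blocked vesicle binding to the CD8+ T cells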
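Also added: QL9-peptide-loaded Drosophila micro-vesicles bearing Ld, ICAM-1 and B7-1; Test system: purified 2C TCR transgenic mouse naive CD8+ T cells; Measured by: cytometric PE anti-B7-1 and Alexa647 anti-CD8 signals after 1% paraformaldehyde fixation; Timing: binding step 1.5 h, 37 °C, antibody labelling 20 min, ice.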
Pemphigus Ab inh: blocks pemphigus antibody binding to human desmoglein-3 | P32926 | DSG3-coupled beads, scFv-anti-DSG3-GFP binding, flow cytometry; stronger effect = lower value | binding (percent of control), % at 10 µM | 0.48% of 310,000 active;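 active = binding more than 3 SD below its plate's average and above zero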;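 also: hits lower antibody fragment binding to DSG3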
JMJD2C inh: inhibitors of human GASC-1 (JMJD2C) demethylase; Q9H3R0; GST-JMJD2C(1-420) H3K9me3 demethylation, DELFIA europium; inhibition, % at 2.35 µM; 0.069% of 330,000 active;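 active = more than half of a compound's replicate wells show inhibition beyond 50%, single wells judged on their own value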;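 also: signal counts dimethyl H3K9 product captured on neutravidin plate; 0% = median of DMSO wells and 100% = 0.3 times that DMSO median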
Arr AP2 CP1: human beta-arrestin and AP2 interaction inhibition, cherry pick. shares compounds with Arr AP2 block. GST-AP2 beads, FITC arrestin peptide binding, flow cytometry; GST-fused beta2-adaptin appendage, R879A mutant. inhibition, % at 10 µM. 2% of 1,300 active;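 active = inhibition above a set limit, roughly 3 SD of non-fluorescent compound noise, cut at about 38% in these data; inactive = inhibition at or below that limit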;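 also: loss of bead fluorescence from 50 nM FITC arrestin peptide bound to appendage; 0% = negative control wells and 100% = excess unlabelled arrestin peptide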
GST GSH counter: counter-screen for beta-arrestin AP2 inhibitors: GST-GSH bead binding; AID 588338; 2% of 1,300 active; GST-fluorescein binding to GSH beads, fluorescence; inhibition, % at 10 µM; shares compounds with Arr AP2 block;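 active = inhibition above 50%, about 3 SD of the inhibition seen with non-fluorescent compounds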;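 also: fluorescein maleimide labelled GST captured on 4 micron glutathione beads; higher means more loss of bead fluorescence from quenching or blocked binding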
* = called active by the depositor; i = inactive; · = not tested or not shown. Rows were chosen to be rich in hits. Some 1.6% of all compounds tested hit in one or more screens of this group.

SMILES	Arr AP2 block	HDAC3 inh	LANA-H2A inh	T cell modulator	Pemphigus Ab inh	JMJD2C inh	Arr AP2 CP1	GST GSH counter
O=C(OCCCOC(=O)c1ccc(Br)o1)c1ccc(Br)o1	-1	-4	7	317	106	34	·	·
Cc1c(O)ccc2c(CC(=O)N[C@@H](Cc3c[nH]c4ccccc34)C(=O)O)cc(=O)oc12	-2	-10	1	44	103	-1	·	·
O=C(c1cnn2c(C(F)(F)F)cc(-c3ccccc3)nc12)N1CCCc2ccccc21	-10	-5	0	181	100	76	-8	-4
CC(Sc1nnc(C2CC2)n1-c1ccccc1)C(=O)N1CCNC1=O (stereo not drawn)	11	·	·	·	99	·	·	·
COc1ccccc1C(=O)NCCC(=O)NCCOc1ccc(C)cc1	·	·	·	·	98	·	·	·
Cc1cccc2cc(CN(CCN3CCCC3)C(=O)NC3CCCCC3)c(=O)[nH]c12	13	-1	3	836	132	4	1	-9
COC(=O)c1ccccc1S(=O)(=O)N1CCC(C(=O)Nc2ccccc2N2CCOCC2)CC1	-6	·	·	·	101	·	·	·
O=C(NC1CC2CCCC(C1)N2C(=S)NCCc1ccccc1)C1CC1 (stereo not drawn)	56*	-3	1	366	101	4	-2	-3
CCc1ccc(NC(=O)CCn2nc(C)c(S(=O)(=O)N3CCCCC3)c2C)cc1	3	4	-3	222	102	-11	·	·
O=C(NCCN1CCOCC1)c1ccc2c(c1)N(Cc1ccccc1)C(=O)c1ccccc1S2	62*	1	-1	361	99	9	2	1
Cc1cc(N2CCOCC2)nc(C(C)C)n1	-54	-8	1	192	111	2	·	·
COc1ccc(N2CCCC2)c(NC(=O)c2ccc(Br)o2)c1	64*	-1	-20	857	109	-5	19	-6
COC(=O)C1=C(C(C)=O)C(c2ccc(C(=O)OC)cc2)n2nnnc2N1 (stereo not drawn)	100*	3	-3	253	113	-5	4	-5
Cc1ccc(C2/C(=C(\O)c3ccc4c(c3)OCCO4)C(=O)C(=O)N2CC2CCCO2)cc1 (stereo not drawn)	59*	2	3	i	109	-10	-1	-4
COc1ccccc1N1CCN(C(c2ccccn2)c2nnnn2C2CCCCC2)CC1 (stereo not drawn)	1	0	-5	199	100	3	·	·
Cc1cc(Cl)ccc1OCC(=O)NNC(=O)CCOc1ccccc1	6	2	-5	256	·	-11	·	·
CCn1c(=O)n(CC)c2cc(N3CCCC3)c(NC(=O)c3ccccc3C)cc21	4	5	8	489	103	-27	21	-1
CC(C)=C1SC(N2CCCCC2)=NC1=O	13	3	1	483	108	-5	·	·
C[C@H](CO)N1C[C@H](C)[C@H](CN(C)C(=O)Nc2ccc(F)cc2)OCc2ccccc2-c2c(n(C)c3ccccc23)C1=O	·	·	·	·	101	·	·	·
COc1ccc(NC(=O)CCCNC(=O)c2ccc(Cl)cc2)cc1S(=O)(=O)N1CCOCC1	16	·	·	·	·	·	·	·
O=C(CN1C(=O)C2C3C=CC(C3)C2C1=O)Nc1ccc(C(=O)O)cc1 (stereo not drawn)	-7	-2	-6	518	102	-10	·	·
CCN(CC)C(=O)[C@H]1C[C@H](CC(=O)NC/C=C(\C)CCC=C(C)C)C(=O)N2CCc3c([nH]c4cc(CCC(=O)N(C)C)ccc34)[C@]12C	36	·	·	·	100	·	·	·
CCN1/C(=C2\SC(=S)N(Cc3ccccc3)C2=O)Sc2ccccc21	107*	-2	6	274	91	-5	9	-6
C[C@H](NC(=O)c1ccco1)C(=O)Nc1cc(S(=O)(=O)N2CCCC2)ccc1OCC(F)(F)F	10	5	3	182	·	9	·	·
CCOC(=O)Nc1cc(OC)cc2ccc(C)nc12	·	·	·	·	101	·	·	·
SMILES	Arr AP2 block	HDAC3 inh	LANA-H2A inh	T cell modulator	Pemphigus Ab inh	JMJD2C inh	Arr AP2 CP1	GST GSH counter
CC1(C)Cc2c(cnn2-c2cccc(F)c2)C(NC(=O)CN2CCCC2=O)C1 (stereo not drawn)	43	1	2	213	·	9	·	·
COC(=O)[C@]1(C)N[C@H](CN(C)S(=O)(=O)c2ccc(C(C)(C)C)cc2)[C@@H]2C(=O)N(C)C(=O)[C@@H]21	-4	·	·	215	85	·	·	·
Cc1ccccc1-c1nnc(SCC(=O)Nc2ccc3c(c2)OCCO3)n1N	25	5	-2	400	99	-3	·	·
Cc1cccc(NC(=S)N(Cc2ccc(Cl)cc2)Cc2ccc(C(=O)O)cc2)c1	56*	-1	1	295	98	-1	3	-4
Clc1ccc(CNc2ncnc3[nH]ncc23)c(Cl)c1	-5	·	·	·	94	·	·	·
CC(C)C(=O)Nc1cccc(NC(=S)NC(=O)c2ccccc2Cl)c1	25	1	0	607	95	-2	·	·
CC(C(Sc1ccccc1N)c1ccccc1)[N+](=O)[O-] (stereo not drawn)	0	6	-12	327	·	13	·	·
CC1CN(C(=O)COc2ccc3ccccc3c2Br)CC(C)O1 (stereo not drawn)	67*	5	0	376	99	-9	1	-13
CCOc1ccc(S(=O)(=O)Nc2ccn(C)n2)cc1	77*	·	·	802	99	·	-16	1
O=C(Nc1ccc(N2CCCC2)cc1)c1ccc(Cl)cc1Cl	5	-1	8	213	103	37	·	·
COc1ccccc1CNC(=O)c1cnc2ccccn2c1=O	4	11	1	404	99	-2	·	·
COc1ccccc1NC(=O)CC(=O)c1ccccc1	-6	-9	0	222	107	-17	1	1
CCn1c(C)nc2cc(C(=O)NNC(=O)Nc3ccc(Cl)cc3)ccc21	57*	3	4	572	119	-3	-13	0
Cc1[nH][nH]c(=O)c1C	-7	0	2	279	93	6	·	·
Cn1c(N)c(C(=O)COC(=O)c2cccs2)c(=O)n(C)c1=O	17	2	2	211	98	-1	1	2
CC(=O)Nc1ccc(S(=O)(=O)N2c3ccccc3NC(=O)CC2C)c(Cl)c1 (stereo not drawn)	54*	-1	5	210	91	-11	-18	-1
Cc1ccc(CN2C(=O)CCC2C(=O)NCCCN2CCC(C)CC2)cc1 (stereo not drawn)	-3	·	·	·	109	7	-2	10
COc1cc(OC)cc(C(=O)NC(C(=O)NNC(=O)c2ccc(C)cc2)C(C)C)c1 (stereo not drawn)	63*	-2	-1	88	97	3	4	-2
